Converted amounts (≈) assume the structure as drawn. The source made the active and inactive calls. No cut-off for these calls is given here.
Assays:
PC-12 [1] = experiment: Induction of neurite outgrowth in rat PC12 cells incubated for 96 hrs by phase contrast microscopy; format: functional, cell-based
Outline: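 PC12 cells grown at 37 °C in DMEM with 5% FBS and 5% horse serum, then dissociated with 1 mM EGTA in PBS for 15 min. Seeded at 3 × 10^4 cells/well on poly-L-lysine. After 24 h, switched to 1% FBS/1% HS with test compounds at various concentrations and no NGF, for 96 h. NGF 100 ng/mL served as positive control. Neurite-bearing cells: process ≥ cell-body diameter, as % of ≥100 cells × 3 fields × 6 wells. Triplicate.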

PC-12 [2] = experiment: Stimulation of NGF-mediated neurite outgrowth in rat PC12 cells incubated for 96 hrs by phase contrast microscopy; format: functional, cell-based; details: for EC50: PC-12, 96 h
Outline: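 PC12 cells cultured and dissociated with EGTA as above, then plated on poly-L-lysine at 3 × 10^4 cells/well. After 24 h, exposed for 96 h to 20 ng/mL NGF plus graded compound concentrations in 1% FBS/1% HS. Phase-contrast count of cells with neurites ≥ soma diameter, as % of ≥100 cells per field (3 fields/well, 6 wells/sample). Triplicate runs. EC50 from linear or nonlinear concentration–response regression.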

Structure (SMILES): C=CC(=C)CC[C@]1(C)[C@H](C)CC[C@@]23C(=C[C@H](OC(=O)C(C)CC)C[C@@H]12)[C@@H](OC(=O)CCC)O[C@H]3OC(C)=O (stereo partly specified)
- Activity (PC-12 [1]): inactive
- Activity (PC-12 [2]): inactive

Structure (SMILES): C=CC(=C)CC[C@]1(C)[C@H](C)C[C@H](OC)[C@@]23C(=C[C@H](OC(=O)C(C)CC)C[C@@H]12)[C@@H](OC(=O)CCC)O[C@H]3OC(C)=O (stereo partly specified)
- Activity (PC-12 [1]): inactive
- Activity (PC-12 [2]): Dose-dependent effect
- EC50 (PC-12 [2]): 12.7 µg/mL (≈ 22.6 µM)

Structure (SMILES): C=CC(=C)CC[C@]1(C)[C@H](C)C[C@H](OC)[C@@]23C(=C[C@H](OC(=O)CCC)C[C@@H]12)[C@@H](OC(=O)CCC)O[C@H]3OC(C)=O
- Activity (PC-12 [1]): inactive
- Activity (PC-12 [2]): Dose-dependent effect
- EC50 (PC-12 [2]): 20.2 µg/mL (≈ 36.9 µM)

Structure (SMILES): C=CC(=C)CC[C@]1(C)[C@H]2C[C@H](OC(=O)C(C)CC)C=C3[C@H](OC)O[C@H](OC(C)=O)[C@@]32[C@H](O)C[C@@H]1C (stereo partly specified) [CASEAMEMBRIN B]
- Activity (PC-12 [1]): inactive
- Activity (PC-12 [2]): Dose-dependent effect
- EC50 (PC-12 [2]): 7.5 µg/mL (≈ 15.3 µM)

Structure (SMILES): C=CC(=C)CC[C@]1(C)[C@H](C)C[C@H](OC)[C@@]2(C=O)C(C=O)=C[C@H](OC(=O)C(C)CC)C[C@@H]12 (stereo partly specified)
- Activity (PC-12 [1]): inactive
- Activity (PC-12 [2]): inactive

Structure (SMILES): C=CC(=C)CC[C@]1(C)[C@H](C)CC[C@@]23[C@H](OC(C)=O)O[C@H](OC(C)=O)[C@@H]2CC(=O)C[C@@H]13
- Activity (PC-12 [1]): inactive
- Activity (PC-12 [2]): inactive

Structure (SMILES): C=CC(=C)CC[C@]1(C)[C@H](C)CC[C@@]23C(=CC(=O)C[C@@H]12)[C@@H](OC(=O)CCC)O[C@H]3OC(C)=O
- Activity (PC-12 [1]): inactive
- Activity (PC-12 [2]): inactive

Structure (SMILES): C=CC(=C)CC[C@]1(C)[C@H](C)C[C@H](OC)[C@@]23C(=C[C@@H](OC(C)=O)C[C@@H]12)[C@@H](OC)O[C@H]3OC(C)=O
- Activity (PC-12 [1]): inactive
- Activity (PC-12 [2]): Dose-dependent effect
- EC50 (PC-12 [2]): 2.4 µg/mL (≈ 5.19 µM)

Structure (SMILES): C=CC(=C)CC[C@]1(C)[C@H](C)C[C@H](OC)[C@@]23C(=CC(=O)C[C@@H]12)[C@@H](OC(C)=O)O[C@H]3OC(C)=O
- Activity (PC-12 [1]): inactive
- Activity (PC-12 [2]): Dose-dependent effect
- EC50 (PC-12 [2]): 2.5 µg/mL (≈ 5.6 µM)

Structure (SMILES): C=CC(=C)CC[C@]1(C)[C@H](C)C[C@H](OC)[C@@]23C(=C[C@H](OC(=O)C(C)CC)C[C@@H]12)[C@@H](OC)O[C@H]3OC(C)=O (stereo partly specified)
- Activity (PC-12 [1]): inactive
- Activity (PC-12 [2]): Dose-dependent effect
- EC50 (PC-12 [2]): 4 µg/mL (≈ 7.93 µM)
